Test in all cases: UV-Vis spectral titration
Assay type in all cases: binding

Data set [1] concerns the target CYP3A4 (Homo sapiens, UniProt P08684, S18F). Summed up:
(§1)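 Human CYP3A4 (NF-14 construct, C-terminal pentahistidine tag, pCWori+ vector), wild type or F213 mutant, was incorporated into POPC Nanodiscs. The enzyme at 1-2 µM was titrated at 37 °C with test compound added in methanol (final methanol <1.5%), and UV-Vis spectra were read for the heme high-spin shift. Mixed titrations kept a fixed 1:12 steroid:second-substrate molar ratio.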

Data set [2] addresses CYP3A4 (Homo sapiens, UniProt P08684, F213S/S18F). Summed up:
as §1

The target of data set [3] is CYP3A4 (Homo sapiens, UniProt P08684, F213Y/S18F). The gist of the method:
as §1

The target of data set [4] is CYP3A4 (Homo sapiens, UniProt P08684, F213A/S18F). Summed up:
as §1

Results on 1 molecule are retold here after publication PMC7003538 (Biochemistry, 2019).

Molecules are shown by their SMILES. pKd: −log10 of the molar value.

Sequence of CYP3A4 (Homo sapiens, UniProt P08684, S18F) (P08684 13-503 S18F limits assumed): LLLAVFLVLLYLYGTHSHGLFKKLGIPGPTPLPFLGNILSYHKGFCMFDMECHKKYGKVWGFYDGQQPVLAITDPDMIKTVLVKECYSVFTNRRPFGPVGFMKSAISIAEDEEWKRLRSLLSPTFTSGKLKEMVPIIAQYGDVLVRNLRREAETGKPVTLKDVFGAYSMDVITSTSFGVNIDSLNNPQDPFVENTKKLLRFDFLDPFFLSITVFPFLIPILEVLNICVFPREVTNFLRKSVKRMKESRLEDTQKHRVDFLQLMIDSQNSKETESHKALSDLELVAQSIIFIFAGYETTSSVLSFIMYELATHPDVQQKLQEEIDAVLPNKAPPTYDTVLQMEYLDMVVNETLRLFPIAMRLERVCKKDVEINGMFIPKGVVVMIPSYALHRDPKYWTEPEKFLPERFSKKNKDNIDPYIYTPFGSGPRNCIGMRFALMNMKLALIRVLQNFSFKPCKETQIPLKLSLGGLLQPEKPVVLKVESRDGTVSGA
Sequence of CYP3A4 (Homo sapiens, UniProt P08684, F213A/S18F) (P08684 13-503 S18F/F213A limits assumed): as the sequence (P08684 13-503 S18F limits assumed) above, with F201A counted along it
Sequence of CYP3A4 (Homo sapiens, UniProt P08684, F213S/S18F) (P08684 13-503 S18F/F213S limits assumed): as the sequence (P08684 13-503 S18F limits assumed) above, with F201S counted along it
Sequence of CYP3A4 (Homo sapiens, UniProt P08684, F213Y/S18F) (P08684 13-503 S18F/F213Y limits assumed): as the sequence (P08684 13-503 S18F limits assumed) above, with F201Y counted along it

As to `CC(=O)[C@H]1CC[C@H]2[C@@H]3CCC4=CC(=O)CC[C@]4(C)[C@H]3CC[C@]12C` [progesterone], the pKd in data set [1] was 4.51; in data set [2], 4.62; in data set [3], 4.66; in data set [4], 4.61.
